# Source: ChEMBL document CHEMBL3525971 (Drug Metab Dispos, 2011)
# Columns and labels:
# [1] = Apparent half-life of the terminal disposition phase in castrated pig plasma withdrawn from femoral vein at 0.2 mg/kg, iv by UPLC-tandem mass spectrometry; type: ADME, organism-based, Sus scrofa; parameters: dose 0.2 mg/kg, route intravenous; conditions: male, read-out: t1/2 lambda z (converted)
# In short: (§1)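 Where ketoconazole was co-dosed, it was given at 10 mg/kg at the same jejunal site 20 min before. Plasma protein-precipitated with acetonitrile and analysed by UPLC-MS/MS (finasteride-d9). AUC0-6h, Cmax and t1/2 (ln2/λz) were derived by non- or compartmental analysis.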
# Plasma [2] = assay: Drug metabolism in castrated pig plasma withdrawn from hepatic vein assessed as omega-hydroxy finasteride metabolite formation by UPLC-tandem mass spectrometry; type: ADME, cell-free, Sus scrofa
# In short: (§2)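 Plasma sampled 0-6 h from portal, hepatic and femoral veins. Analysed by acetonitrile precipitation with finasteride-d9 internal standard, then UPLC-MS/MS in SRM mode, m/z 389.41 → 271.94 for the ω-hydroxy metabolite.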
# Sus scrofa [3] = assay: Hepatic clearance in castrated pig at 0.8 mg/kg administered as intrajejunal dose 20 mins after ketoconazole administration by UPLC-tandem mass spectrometry; type: ADME, organism-based, Liver; parameters: dose 0.8 mg/kg; conditions: in vivo, other
# In short: (§3)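 Portal and hepatic vein plasma measured 0-6 h by UPLC-MS/MS. Extraction ratio derived from portal versus hepatic concentrations or AUCs; CLH then obtained as EH × liver blood flow 52 ml/min/kg × measured blood/plasma ratio.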
# [4] = Cmax in castrated pig bile at 0.8 mg/kg administered as intrajejunal dose 20 mins after ketoconazole administration by UPLC-tandem mass spectrometry; type: ADME, organism-based, Sus scrofa; parameters: dose 0.8 mg/kg; conditions: male
# [5] = Renal clearance in castrated pig at 0.8 mg/kg, administered as intrajejunal dose by UPLC-tandem mass spectrometry; type: ADME, organism-based, Sus scrofa, Kidney; parameters: dose 0.8 mg/kg; conditions: male, in vivo
# In short: (§4)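 Urine collected 0-360 min into a closed bag, weighed and frozen at -20°C. […] Doses: iv 0.2 mg/kg bolus via central vein catheter (n=3), or ij 0.8 mg/kg alone or 20 min after ij ketoconazole 10 mg/kg (n=5). Renal clearance derived from the amount excreted in urine over 0-6 h.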
# [6] = Biliary excretion in castrated pig assessed as unchanged drug level at 0.8 mg/kg administered as intrajejunal dose measured during 6 hrs sampling by UPLC-tandem mass spectrometry; type: ADME, organism-based, Sus scrofa, Bile; parameters: dose 0.8 mg/kg; conditions: in vivo, other
# [7] = AUC (0 to 6 hrs) in castrated pig plasma withdrawn from hepatic vein at 0.8 mg/kg administered as intrajejunal dose by UPLC-tandem mass spectrometry; type: ADME, organism-based, Sus scrofa; parameters: time < 6 hr, dose 0.8 mg/kg; conditions: male; in short: as §1
# Sus scrofa [8] = assay: Hepatic clearance in castrated pig at 0.8 mg/kg, administered as intrajejunal dose by UPLC-tandem mass spectrometry; type: ADME, organism-based, Liver; parameters: dose 0.8 mg/kg; conditions: in vivo, other; in short: as §3
# [9] = Cmax in castrated pig plasma withdrawn from femoral vein at 0.8 mg/kg administered as intrajejunal dose by UPLC-tandem mass spectrometry; type: ADME, organism-based, Sus scrofa; parameters: dose 0.8 mg/kg; conditions: male; in short: as §1
# [10] = Ratio of AUC in bile to plasma withdrawn from hepatic vein in castrated pig at 0.8 mg/kg administered as intrajejunal dose 20 mins after ketoconazole administration by UPLC-tandem mass spectrometry; type: ADME, organism-based, Sus scrofa; parameters: dose 0.8 mg/kg; conditions: male, read-out: Ratio AUC
# In short: (§5)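 Bile collected 0-6 h and weighed; portal and hepatic vein plasma sampled. UPLC-MS/MS quantification against finasteride-d9 in SRM mode. Bile/plasma AUC ratio calculated per vein.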
# Sus scrofa [11] = assay: Absorption rate constant in castrated pig plasma withdrawn from portal vein at 0.8 mg/kg administered as intrajejunal dose 20 mins after ketoconazole administration by UPLC-tandem mass spectrometry; type: ADME, organism-based; parameters: dose 0.8 mg/kg; conditions: in vivo, other
# [12] = Ratio of AUC in bile to plasma withdrawn from portal vein in castrated pig at 0.8 mg/kg administered as intrajejunal dose 20 mins after ketoconazole administration by UPLC-tandem mass spectrometry; type: ADME, organism-based, Sus scrofa; parameters: dose 0.8 mg/kg; conditions: male, read-out: Ratio AUC; in short: as §5
# [13] = Total plasma clearance in castrated pig at 0.2 mg/kg, iv by UPLC-tandem mass spectrometry; type: ADME, organism-based, Sus scrofa; parameters: dose 0.2 mg/kg, route intravenous; conditions: male
# In short: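 Femoral plasma assayed over 0-6 h by UPLC-MS/MS. CL calculated as dose/AUCVF,0-6h; Vss calculated as MRT × CL, with MRT = AUMC0-6h/AUC0-6h.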
# [14] = Ratio of AUC in bile to plasma withdrawn from portal vein in castrated pig at 0.2 mg/kg, iv by UPLC-tandem mass spectrometry; type: ADME, organism-based, Sus scrofa; parameters: dose 0.2 mg/kg, route intravenous; conditions: male, read-out: Ratio AUC
# In short: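 Bile collected 0-6 h and weighed; portal and hepatic vein plasma sampled. Analytes quantified by UPLC-MS/MS (finasteride-d9 internal standard, SRM). Bile AUC divided by plasma AUC for each vein.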
# [15] = Apparent biliary clearance in castrated pig at 0.8 mg/kg administered as intrajejunal dose 20 mins after ketoconazole administration by UPLC-tandem mass spectrometry; type: ADME, organism-based, Sus scrofa, Bile; parameters: dose 0.8 mg/kg; conditions: in vivo, other
# [16] = Renal clearance in castrated pig at 0.2 mg/kg, iv by UPLC-tandem mass spectrometry; type: ADME, organism-based, Sus scrofa, Kidney; parameters: dose 0.2 mg/kg, route intravenous; conditions: male, in vivo; in short: as §4
# [17] = Drug excretion in castrated pig urine assessed as fraction of the dose excreted at 0.2 mg/kg, iv measured during 6 hrs sampling by UPLC-tandem mass spectrometry; type: ADME, organism-based, Sus scrofa; parameters: dose 0.2 mg/kg, route intravenous; conditions: male, read-out: Drug excretion
# [18] = Biliary excretion in castrated pig assessed as fraction of the dose excreted at 0.2 mg/kg, iv measured during 6 hrs sampling by UPLC-tandem mass spectrometry; type: ADME, organism-based, Sus scrofa; parameters: dose 0.2 mg/kg, route intravenous; conditions: male, bile, read-out: Drug excretion
# [19] = Renal clearance in castrated pig at 0.8 mg/kg, administered as intrajejunal dose 20 mins after ketoconazole administration by UPLC-tandem mass spectrometry; type: ADME, organism-based, Sus scrofa, Kidney; parameters: dose 0.8 mg/kg; conditions: male, in vivo; in short: as §4
# [20] = Cmax in castrated pig plasma withdrawn from hepatic vein at 0.8 mg/kg administered as intrajejunal dose 20 mins after ketoconazole administration by UPLC-tandem mass spectrometry; type: ADME, organism-based, Sus scrofa; parameters: dose 0.8 mg/kg; conditions: male; in short: as §1
# [21] = Ratio of AUC in bile to plasma withdrawn from hepatic vein in castrated pig at 0.8 mg/kg administered as intrajejunal dose by UPLC-tandem mass spectrometry; type: ADME, organism-based, Sus scrofa; parameters: dose 0.8 mg/kg; conditions: male, read-out: Ratio AUC; in short: as §5
# [22] = Terminal half life in castrated pig plasma withdrawn from femoral vein at 0.8 mg/kg administered as intrajejunal dose by UPLC-tandem mass spectrometry; type: ADME, organism-based, Sus scrofa; parameters: dose 0.8 mg/kg; conditions: male, read-out: beta t1/2 (converted)
# In short: (§6)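 Portal, hepatic and femoral vein plasma sampled over 6 h and assayed by UPLC-MS/MS. Tmax read directly from the profiles. Terminal t1/2 calculated as ln2/λz by non- or compartmental analysis; values below LLOQ after Cmax excluded.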
# [23] = Apparent half-life of the terminal disposition phase in castrated pig plasma withdrawn from hepatic vein at 0.2 mg/kg, iv by UPLC-tandem mass spectrometry; type: ADME, organism-based, Sus scrofa; parameters: dose 0.2 mg/kg, route intravenous; conditions: male, read-out: t1/2 lambda z (converted); in short: as §1
# [24] = Apparent biliary clearance in castrated pig at 0.2 mg/kg, iv by UPLC-tandem mass spectrometry; type: ADME, organism-based, Sus scrofa, Bile; parameters: dose 0.2 mg/kg, route intravenous; conditions: in vivo
# [25] = Terminal half life in castrated pig plasma withdrawn from portal vein at 0.8 mg/kg administered as intrajejunal dose by UPLC-tandem mass spectrometry; type: ADME, organism-based, Sus scrofa; parameters: dose 0.8 mg/kg; conditions: male, read-out: beta t1/2 (converted); in short: as §6
# [26] = Drug excretion in castrated pig urine assessed as unchanged drug level at 0.2 mg/kg, iv measured during 6 hrs sampling by UPLC-tandem mass spectrometry; type: ADME, organism-based, Sus scrofa; parameters: dose 0.2 mg/kg, route intravenous; conditions: in vivo
# [27] = Terminal half life in castrated pig plasma withdrawn from hepatic vein at 0.8 mg/kg administered as intrajejunal dose 20 mins after ketoconazole administration by UPLC-tandem mass spectrometry; type: ADME, organism-based, Sus scrofa; parameters: dose 0.8 mg/kg; conditions: male, read-out: beta t1/2 (converted); in short: as §6
# [28] = Terminal half life in castrated pig plasma withdrawn from hepatic vein at 0.8 mg/kg administered as intrajejunal dose by UPLC-tandem mass spectrometry; type: ADME, organism-based, Sus scrofa; parameters: dose 0.8 mg/kg; conditions: male, read-out: beta t1/2 (converted); in short: as §6
# Plasma [29] = assay: Drug metabolism in castrated pig plasma withdrawn from portal vein assessed as omega-hydroxy finasteride metabolite formation by UPLC-tandem mass spectrometry; type: ADME, cell-free, Sus scrofa; in short: as §2
# [30] = Oral absorption in human; type: ADME, organism-based; conditions: in vivo
# [31] = Tmax in castrated pig plasma withdrawn from portal vein at 0.8 mg/kg administered as intrajejunal dose 20 mins after ketoconazole administration by UPLC-tandem mass spectrometry; type: ADME, organism-based, Sus scrofa; parameters: dose 0.8 mg/kg; conditions: male; in short: as §6
compound,measurement,setting,value
CC(C)(C)NC(=O)[C@H]1CC[C@H]2[C@@H]3CC[C@H]4NC(=O)C=C[C@]4(C)[C@H]3CC[C@]12C [FINASTERIDE],half-life,[1],3.4 h
same,Drug metabolism,Plasma [2],metabolite_not_detected
same,CLH,Sus scrofa [3],25900 mL/day/kg
same,Cmax,[4],2000 nM
same,CL renal,[5],7.2 mL/day/kg
same,Ae,[6],0.03 µmol
same,AUC(0-t) at 6 h,[7],1.6 µM·h
same,CLH,Sus scrofa [8],36000 mL/day/kg
same,Cmax,[9],600 nM
same,Kp at 20 min,[10],6
same,ka,Sus scrofa [11],29 h⁻¹
same,Kp at 20 min,[12],0.7
same,clearance,[13],10100 mL/day/kg
same,Kp,[14],0.9
same,CL(app),[15],14 mL/day/kg
same,CL renal,[16],14.4 mL/day/kg
same,dose excreted at 6 h,[17],0.12%
same,dose excreted at 6 h,[18],0.19%
same,CL renal at 20 min,[19],8.64 mL/day/kg
same,Cmax,[20],1400 nM
same,Kp,[21],14
same,half-life,[22],1.6 h
same,half-life,[23],3.1 h
same,CL(app),[24],20.2 mL/day/kg
same,half-life,[25],1.5 h
same,Ae,[26],0.02 µmol
same,half-life,[27],3.6 h
same,half-life,[28],1.7 h
same,Drug metabolism,Plasma [29],metabolite_not_detected
same,Fa,[30],> 85%
same,Tmax,[31],0.3 h
